By IC50 is commonly meant the point on the concentration scale where inhibition reaches its midpoint.

Test [1] concerns MDA-MB-231. The test is described as follows: Cell cycle arest in human MDA-MB-231 cells assessed as increase in p21 mRNA expression at 5 uM after 24 hrs by RT-PCR. Type of test: functional, cell-based. In outline: (§1)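 MDA-MB231 cells (1 × 10⁶) grown overnight in six-well plates, treated at 5 µM. Total RNA isolated with Trizol, 1 µg digested with DNase I, then reverse transcribed. Relative mRNA levels of cyclin A1, bax, bcl-2, p21 and p53 measured by real-time PCR against untreated control.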

Test [2] concerns MDA-MB-231. The test is described as follows: Cell cycle arrest in human MDA-MB-231 cells assessed as increase in p53 mRNA expression at 5 uM after 24 hrs by RT-PCR. Format: functional, cell-based. Put shortly: as §1
Test [3] has as its system MDA-MB-231. The test is described as follows: Cell cycle arrest in human MDA-MB-231 cells assessed as reduction in bcl2 mRNA expression at 5 uM after 24 hrs by RT-PCR. Format: functional, cell-based. In outline: as §1
The test system of test [4] is MDA-MB-231. The test is described as follows: Cytotoxicity against human MDA-MB-231 cells after 24 hrs by MTT assay. Format: functional, cell-based. To be noted: Homo sapiens, MDA-MB-231, 24 h; read-out: IC50. Put shortly:
(§2)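 Cells seeded at 1 × 10⁴/well in DMEM with 10% FBS and held 24 h at 37 °C in CO₂. Compounds diluted in culture medium and incubated 24 h. Medium removed, MTT (5 mg/ml) added for 4 h, formazan dissolved in DMSO, absorbance read at 540 nm. Viability given as percent of untreated cells.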
For orientation: Tetrazolium dyes change colour on reduction, which living cells bring about.

The test system of test [5] is MDA-MB-231. The test is described as follows: Cell cycle arest in human MDA-MB-231 cells assessed as increase in sub G1 phase at 5 uM after 24 hrs annexin-V FITC and PI staining by flow cytometry. Format: functional, cell-based.
The subject of test [6] is MDA-MB-231. The test is described as follows: Cell cycle arrest in human MDA-MB-231 cells assessed as decrease in S phase at 5 uM after 24 hrs annexin-V FITC and PI staining by flow cytometry. Type of test: functional, cell-based. On the technique in general: Flow cytometry measures light scatter and fluorescence of single cells or particles in a stream.
The subject of test [7] is MDA-MB-231. The test is described as follows: Cell cycle arrest in human MDA-MB-231 cells assessed as reduction in cyclin A1 mRNA expression at 5 uM after 24 hrs by RT-PCR. Format: functional, cell-based. In outline:
as §1

The test system of test [8] is MDA-MB-231. The test is described as follows: Induction of apoptosis in human MDA-MB-231 cells assessed as reduction in membrane potential at 5 uM after 24 hrs by flow cytometry. Type of test: functional, cell-based. Put shortly: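 MDA-MB-231 cells treated 24 h at 5 µM, collected by trypsinization and washed with PBS. Cells loaded with JC-1 for 15 min at 37 °C, rinsed three times in phenol-red-free high-glucose DMEM and resuspended in prewarmed medium. Membrane potential taken as the red/green (590/530 nm) fluorescence ratio.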

For another test, the system named is MCF7. The test is described as follows: Cytotoxicity against human MCF7 cells after 24 hrs by MTT assay. Type of test: functional, cell-based. To be noted: Homo sapiens, MCF7, 24 h; read-out: IC50. Put shortly:
as §2

In test [9] the test system is MDA-MB-231. The test is described as follows: Cell cycle arrest in human MDA-MB-231 cells assessed as increase in bax mRNA expression at 5 uM after 24 hrs by RT-PCR. Type of test: functional, cell-based. Put shortly: as §1
The subject of test [10] is MDA-MB-231. The test is described as follows: Induction of apoptosis in human MDA-MB-231 cells assessed as increase in caspase level at 5 uM after 24 hrs. Type of test: functional, cell-based. In outline:
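MDA-MB231 cells kept serum-deprived for 4 h, then treated 24 h at 5 µM. Cells incubated with caspase substrate DEVD-rhodamine-110 in a homogeneous caspase assay. Fluorescence of released rhodamine-110 measured at […].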

In test [11] the test system is MDA-MB-231. The test is described as follows: Induction of apoptosis in human MDA-MB-231 cells assessed as early apoptotic cells at 5 uM after 24 hrs annexin-V FITC and PI staining by flow cytometry. Format: functional, cell-based. In outline: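 MDA-MB231 cells (1 × 10⁶) grown overnight in six-well plates, then given 5 µM final compound or vehicle (0.001% DMSO) for 24 h. Floating and adherent cells harvested by trypsinization and washed with PBS. 1 × 10⁵ cells stained with Annexin V-FITC and propidium iodide and analysed by flow cytometry with 488 nm excitation; Annexin V-FITC read at 535 nm emission.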

Another test concerns HEK293. The test is described as follows: Cytotoxicity against HEK293 cells after 24 hrs by MTT assay. Format: cell-based, Homo sapiens. The settings on record: Homo sapiens, HEK293, 24 h; read-out: IC50. In outline:
as §2

The test system of a further test is HeLa. The test is described as follows: Cytotoxicity against human HeLa cells after 24 hrs by MTT assay. Format: functional, cell-based. Put shortly: as §2

The source made the active and inactive calls. The calls are words filed in the database; no cut-off is given here.

Turning to `Cc1cc(O)c(C(=O)/C=C/c2cccc(Cl)c2)c(-c2ccccc2)c1C(=O)/C=C/c1cccc(Cl)c1`, the outcome in the test with MDA-MB-231 [1], in the test with MDA-MB-231 [2], with MDA-MB-231 [3], with MDA-MB-231 [5], in the test with MDA-MB-231 [6] and in the test with MDA-MB-231 [7] was Active. Moreover, the result in the test with MDA-MB-231 [8], with MDA-MB-231 [9], in the test with MDA-MB-231 [10] and in the test on MDA-MB-231 [11] was Active. The IC50 in the test with MDA-MB-231 [4] stood at 4.67 µM; with MCF7, 20 µM; in the test on HEK293, 15 µM; in the test on HeLa (Homo sapiens, HeLa, 24 h, read-out: IC50) it was 22 µM.
In the case of `Cc1cc(O)c(C(=O)/C=C/c2ccccc2)c(-c2ccc(Cl)cc2)c1C(=O)/C=C/c1ccccc1`, the outcome in the test with MDA-MB-231 [1], with MDA-MB-231 [2], in the test with MDA-MB-231 [3], in the test with MDA-MB-231 [5], in the test on MDA-MB-231 [6] and with MDA-MB-231 [7] was Active. Besides, the outcome in the test with MDA-MB-231 [8], in the test with MDA-MB-231 [10] and in the test with MDA-MB-231 [11] was Active. Besides, the 50% inhibitory concentration (IC50) was 4.4 µM in the test with MDA-MB-231 [4], 15 µM in the test with MCF7, 5 µM in the test with HEK293 and “Not Active” in the test with HeLa (hela).

The record behind these values is ChEMBL document CHEMBL1177648, “Synthesis and anti breast cancer activity of biphenyl based chalcones” (Bioorg Med Chem, 2010).
